Experimental data collected from several papers.
Each line is one published result; the experiments were not run side by side.
Target: Activin receptor type-1B (ACVR1B, Homo sapiens, UniProt P36896)
Residues used in one study (P36896 24-505): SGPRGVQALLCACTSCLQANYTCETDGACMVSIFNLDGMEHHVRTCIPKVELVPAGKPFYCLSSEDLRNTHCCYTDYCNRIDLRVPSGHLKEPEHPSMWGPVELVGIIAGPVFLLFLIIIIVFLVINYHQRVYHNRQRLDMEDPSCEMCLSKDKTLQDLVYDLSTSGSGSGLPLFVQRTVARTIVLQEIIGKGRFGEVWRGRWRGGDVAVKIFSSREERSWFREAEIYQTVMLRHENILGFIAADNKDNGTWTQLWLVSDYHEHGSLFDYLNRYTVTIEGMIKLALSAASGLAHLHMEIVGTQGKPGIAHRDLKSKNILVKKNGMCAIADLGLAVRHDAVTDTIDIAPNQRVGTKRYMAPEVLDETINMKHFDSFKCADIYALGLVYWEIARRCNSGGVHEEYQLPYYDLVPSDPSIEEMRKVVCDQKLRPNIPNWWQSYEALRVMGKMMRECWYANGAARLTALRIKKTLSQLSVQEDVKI

| Structure (SMILES) | assay | conditions | measurement | result |
| --- | --- | --- | --- | --- |
| COc1cc2ncnc(Nc3ccc(Oc4ccccc4)cc3C)c2cc1OC | enzyme activity, inhibitor | 1 µM | inhibition | -2% |
| Nc1ncnc2occ(-c3ccc(NC(=O)Nc4cc(C(F)(F)F)ccc4F)cc3)c12 | cell-free assay | 20 µM | remaining signal | 99% |
| CSc1cccnc1N1CCN(Cc2nc3ccccc3[nH]2)CC1 | cell-free assay, competition with immobilised ligand | 1 µM | remaining binding | 100% |
| Cn1c2c(c3ccc(Cl)c(Cl)c31)C(C#N)C(C)(C)NC2=O (centres unmarked) | thermal stability, DSF | 10 µM | ΔTm | 2.9 °C |
| CCN(CC)c1ccc(C2=NNC(=O)CC2C)cc1[N+](=O)[O-] (centres unmarked) | enzyme activity, inhibitor | 10 µM | remaining activity | 109% |
| CCOCCn1cc(C(=O)Nc2ccc(-n3nc(-c4cccnc4)cc3C(F)(F)F)cn2)ccc1=O | cell-free assay, competition with immobilised ligand | 1 µM | remaining binding | 79% |
| O=C(Nc1cnn(-c2csc(C(=O)NC3COC3)c2)c1)Nc1c(F)cccc1Cl | enzyme activity, inhibitor | 5 µM | remaining activity | 82% |
| C[C@@H](c1cccc(C#N)c1)n1cc(Cl)cc(C(N)=O)c1=N | cell-free assay, competition with immobilised ligand | 1 µM | remaining binding | 100% |
| CC(C)(C)c1nc(-c2cccc(NS(=O)(=O)c3c(F)cccc3F)c2F)c(-c2ccnc(N)n2)s1 | enzyme activity, inhibitor, radiometric | 1 µM | remaining activity | 22% |
| CN1CCN(c2cnc3c(C4CCN(C(=O)c5ccc(OC(F)(F)F)cc5N)CC4)ncnc3c2)CC1 | cell-free assay, competition with immobilised ligand | 1 µM | remaining binding | 79% |
| Cc1ccc(Nc2nccc(N(C)c3ccc4c(C)n(C)nc4c3)n2)cc1S(N)(=O)=O | cell-free assay, inhibitor | 10 µM | inhibition | 17% |
| CCN1CCC2(CC1)NC(=O)c1c(c3ccc(Cl)c(Cl)c3n1C)C2C#N (racemic) | thermal stability, DSF | 10 µM | ΔTm | 0 °C |
| CN([C@@H]1CCc2c(CC(=O)O)c3cc(S(C)(=O)=O)ccc3n2C1)S(=O)(=O)c1ccc(F)cc1 | cell-free assay, competition with immobilised ligand | 1 µM | remaining binding | 99% |
| CN(C)C1CCN(CC#Cc2nn(C3CCCC3)c3nc(NCc4ccccc4)ncc23)C1 (centres unmarked) | enzyme activity, inhibitor, FRET | 0.1 µM | inhibition | 0% |
| Cc1cc(NC(=O)c2cccc3cc(-c4cccc5[nH]nc(N)c45)ccc23)ccc1F | enzyme activity, inhibitor | 0.1 µM | activity vs control | 103% |
| CS(=O)(=O)c1cc(C2(NC(=O)c3cncc4c3cnn4-c3ccc(F)cc3)CC2)ccn1 | cell-free assay, competition with immobilised ligand | 1 µM | remaining binding | 100% |
| Cn1c2c(c3ccc(Cl)c(Cl)c31)C(C#N)C1(CCNCC1)NC2=O (racemic) | thermal stability, DSF | 10 µM | ΔTm | -0.1 °C |
| O=C(Nc1ccc(Oc2ccc(F)cc2)cc1)N1CCc2ncccc2[C@H]1c1ccc(F)cc1 | cell-free assay, competition with immobilised ligand | 1 µM | remaining binding | 94% |
| O=C1Nc2ccc(Cl)cc2C1=Cc1cc(Cl)c(O)c(Cl)c1 | cell-free assay | 0.5 µM | remaining signal | 127% |
| Cc1ccc(NC(=O)c2ccc(C)c(C(F)(F)F)c2)cc1C#Cc1nn(C2CCC(O)CC2)c2ncnc(N)c12 (centres unmarked) | cell-free assay | 10 µM | remaining signal | 79% |
| O=C(Nc1cnn(-c2csc(C(=O)NC3COC3)c2)c1)Nc1ccccc1Cl | enzyme activity, inhibitor | 5 µM | remaining activity | 124% |
| CNC(=O)c1cc(Oc2ccc(NC(=O)Nc3ccc(Cl)c(C(F)(F)F)c3)cc2)ccn1 | cell-free assay, inhibitor | 0.3 µM | inhibition | -6% |
| CS(=O)(=O)Nc1cccc(-c2csc(NC(=O)CSc3nc4nccnc4c(=O)n3CCc3ccccc3)n2)c1 | enzyme activity, inhibitor | 10 µM | inhibition | 2% |
| O=c1cc(-c2cccc3c2Sc2ccccc2S3)oc(N2CCOCC2)c1 | enzyme activity, inhibitor | 0.5 µM | remaining activity | 114% |
| Cn1nc(C(=O)NCc2ccc(C(=O)O)cc2)cc1-c1ccc2[nH]ccc2c1 | cell-free assay, competition with immobilised ligand | 0.1 µM | remaining binding | 83% |
| Cc1ccc(C(=O)Nc2ccc(CN3CCN(C)CC3)c(C(F)(F)F)c2)cc1C#Cc1cnc2cccnn12 | enzyme activity | 23.5 nM | remaining activity | 100% |
| COc1cc(-c2cc(-c3ccc(N4CCNCC4)cc3)cnc2C)cc(OC)c1OC | enzyme activity, inhibitor | 1 µM | inhibition | 36% |
| Cn1c2c(c3ccc(Cl)c(Cl)c31)C(C#N)C1(CCOCC1)NC2=O (centres unmarked) | thermal stability, DSF | 10 µM | ΔTm | 0.2 °C |
| CCN(CC)CCNC(=O)c1c(C)[nH]c(/C=C2\C(=O)Nc3ccc(F)cc32)c1C | cell-free assay | 0.5 µM | remaining signal | 101% |
